Measured values from ChEMBL document CHEMBL1144441, “Identification of a novel cardenolide (2''-oxovoruscharin) from Calotropis procera and the hemisynthesis of novel derivatives displaying potent in vitro antitumor activities and high in vivo tolerance: structure-activity relationship analyses” (J Med Chem, 2005).

Experiments:
Mus musculus = experiment: Maximum tolerated dose after intraperitoneal administration in mouse (period of 28 days); assay type: functional
Method in brief: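 Healthy, non-tumour-bearing B6D2F1 mice given one acute intraperitoneal dose, three mice per dose group, doses 5, 10, 20, 40, 80, 120 and 160 mg/kg. Survival and body weight followed for 28 days after injection. MTD is the highest single dose causing no deaths over the period.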

HCT-15 = experiment: Concentration required for 50% growth inhibition of human HCT-15 cancer cell lines after 3 days of culture; assay type: functional, cell-based; conditions: HCT-15, 72 h
Method in brief: (§1)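 MTT overall-growth assay on the five lines. Cells were plated for 24 h at 10 000–40 000 cells/mL, depending on cell type. Nine concentrations from 10^-9 to 10^-5 M in semilog steps were applied for 72 h. Formazan was read at 570 nm against a 630 nm reference, in sextuplicate. IC50 = concentration reducing overall growth by 50% versus untreated control.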

U373 MG = experiment: Concentration required for 50% growth inhibition of human U373 cancer cell lines after 3 days of culture; assay type: functional, cell-based, U-373MG ATCC; conditions: 72 h; method in brief: as §1
A549 = experiment: Concentration required for 50% growth inhibition of human A549 cancer cell lines after 3 days of culture; assay type: functional, cell-based; conditions: A549, 72 h; method in brief: as §1
[1] = biological target: Sodium/potassium-transporting ATPase subunit alpha-1 (Sus scrofa, UniProt P05024); experiment: In vitro inhibitory activity against porcine Na+/K+-ATPase
Method in brief: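 Porcine cerebral cortex Na+/K+-ATPase (3 × 10-3 units), preincubated 30 min at 37 °C in 30 mM Tris-HCl pH 7.4, 5 mM MgCl2 with inhibitor (1 to 50 000 nM). ADP formation coupled via pyruvate kinase/lactate dehydrogenase, excess phosphoenolpyruvate, to NADH oxidation.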

[2] = Concentration required for 50% growth inhibition of human Hs 683 cancer cell lines after 3 days of culture; assay type: functional, cell-based; conditions: 72 h; method in brief: as §1
LoVo = experiment: Concentration required for 50% growth inhibition of human LoVo cancer cell lines after 3 days of culture; assay type: functional, cell-based; conditions: 72 h; method in brief: as §1

| SMILES | MTD (Mus musculus) | IC50 (HCT-15) | IC50 (U373 MG) | IC50 (A549) | IC50 [1] | IC50 [2] | IC50 (LoVo) |
| --- | --- | --- | --- | --- | --- | --- | --- |
| C[C@@H]1C[C@@]2(N=C(N)CS2)C2(O[Si](C)(C)C)O[C@@H]3C[C@@]4(CO[Si](C)(C)C)[C@@H](CC[C@@H]5[C@@H]4CC[C@]4(C)[C@@H](C6=CC(=O)OC6)CC[C@]54CO)C[C@H]3O[C@@H]2O1 (stereo partly specified) | >160 mg/kg | 3.66 µM | 4.62 µM | 2.58 µM | 4.08 µM | 1.11 µM | 3.85 µM |
| C[C@@H]1C[C@@]2(N=C(N)CS2)C2(O[Si](C)(C)C)O[C@@H]3C[C@@]4(C=O)[C@@H](CC[C@@H]5[C@@H]4CC[C@]4(C)[C@@H](C6=CC(=O)OC6)CC[C@]54CO[Si](C)(C)C)C[C@H]3O[C@@H]2O1 (stereo partly specified) | >160 mg/kg | > 10 µM | > 10 µM | 7.54 µM | 50 µM | 8.6 µM | > 10 µM |
| C[C@@H]1C[C@@]2(N=C(N)CS2)C2(O)O[C@@H]3C[C@@]4(COC(=O)c5ccccc5)[C@@H](CC[C@@H]5[C@@H]4CC[C@]4(C)[C@@H](C6=CC(=O)OC6)CC[C@]54CO)C[C@H]3O[C@@H]2O1 (stereo partly specified) | >40 mg/kg | > 10 µM | > 10 µM | > 10 µM | > 50 µM | > 10 µM | > 10 µM |
